Activity calls are given as the source filed them. No cut-off for these calls is given here.
Legend:
HL-60 [1] = assay: Cytotoxicity in human HL60 cells assessed as cell viability after 48 hrs by MTT assay; format: functional, cell-based; settings: HL-60, 48 h
Method in brief: (§1)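 Growth conditions: RPMI 1640 for HL60, CRL1579, NIH:OVCAR-3, SK-BR-3, DU145 and PANC-1; D-MEM for A549; MEM for WI-38; all with 10% FBS and antibiotics, 37 °C, 5% CO2. Seeded at 3 × 10^3 cells/well (OVCAR-3 1 × 10^4), then treated 48 h with 10^-4 to 10^-6 M. MTT for 3 h, formazan dissolved in 0.04 M HCl/2-propanol, A570/630. IC50 (50% growth inhibition) from triplicates.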

PANC-1 = assay: Cytotoxicity in human PANC1 cells assessed as cell viability after 48 hrs by MTT assay; format: functional, cell-based; settings: PANC-1, 48 h; method in brief: as §1
[2] = Cytotoxicity in human CRL1579 cells assessed as cell viability after 48 hrs by MTT assay; format: functional, cell-based; method in brief: as §1
HL-60 [3] = assay: Cell cycle arrest in human HL60 cells assessed as accumulation at sub-G1 phase at 30 uM after 24 hrs by flow cytometry (reference value: 3.0%); format: functional
Method in brief: (§2)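 Cells seeded at 1 × 10^5 per sample for HL60 and 1.5 × 10^5 for A549, then exposed to 30 μM for 0, 24 or 48 h. After a PBS wash, DNA was stained with Nim-DAPI for 10 min at room temperature. Phase distribution was read by flow cytometry, with the sub-G1 (fragmented DNA) fraction taken as the apoptosis index. Values are means of three experiments.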

HL-60 [4] = assay: Cell cycle arrest in human HL60 cells assessed as accumulation at Go/G1 phase at 30 uM after 24 hrs by flow cytometry (reference value: 51.4%); format: functional; method in brief: as §2
HL-60 [5] = assay: Cell cycle arrest in human HL60 cells assessed as accumulation at S phase at 30 uM after 24 hrs by flow cytometry (reference value: 42.6%); format: functional; method in brief: as §2
HL-60 [6] = assay: Induction of apoptosis in human HL60 cells assessed as accumulation at Go/G1 phase at 30 uM after 48 hrs by flow cytometry (reference value: 51.4%); format: functional; method in brief: as §2
HL-60 [7] = assay: Cell cycle arrest in human HL60 cells assessed as accumulation at G2/M phase at 30 uM after 48 hrs by flow cytometry (reference value: 6.0%); format: functional; method in brief: as §2
A549 [8] = assay: Cell cycle arrest in human A549 cells assessed as accumulation at sub-G1 phase at 30 uM after 24 hrs by flow cytometry (reference value: 3.1%); format: functional; method in brief: as §2
A549 [9] = assay: Cell cycle arrest in human A549 cells assessed as accumulation at S phase at 30 uM after 24 hrs by flow cytometry (reference value: 27.7%); format: functional; method in brief: as §2
A549 [10] = assay: Cell cycle arrest in human A549 cells assessed as accumulation at G2/M phase at 30 uM after 48 hrs by flow cytometry (reference value: 4.9%); format: functional; method in brief: as §2
A549 [11] = assay: Cell cycle arrest in human A549 cells assessed as accumulation at Go/G1 phase at 30 uM after 48 hrs by flow cytometry (reference value: 64.3%); format: functional; method in brief: as §2
WI-38 = assay: Cytotoxicity against human WI38 cells assessed as cell viability after 48 hrs by MTT assay; format: cell-based; settings: WI-38, 48 h; method in brief: as §1
A549 [12] = assay: Induction of mitochondrial signal transduction pathway-mediated apoptosis in human A549 cells assessed as decrease in Bcl-2 level at 30 uM after 24 to 48 hrs by Western blot analysis; format: functional, cell-based
Method in brief: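 A549 cells (1.5 × 10^5) were pre-incubated 24 h, then given 30 μM for 24 or 48 h. Whole-cell lysates were run on 15% SDS-PAGE, transferred to PVDF and probed overnight at 4 °C for Bax, Bcl-2 and β-actin. The Bcl-2 band was quantified by densitometry relative to untreated cells, n = 3.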

HL-60 [13] = assay: Induction of mitochondrial signal transduction pathway-mediated apoptosis in human HL60 cells assessed as increase in cleaved caspase-3 level at 30 uM after 8 hrs by Western blot analysis; format: functional, cell-based
Method in brief: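 HL60 cells (1 × 10^6) were pre-incubated 24 h, then given 30 μM for 8 or 24 h. Whole-cell lysates were run on 15% SDS-PAGE, transferred to PVDF and probed overnight at 4 °C for procaspase and cleaved caspase-3, with β-actin as loading control.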

HL-60 [14] = assay: Induction of mitochondrial signal transduction pathway-mediated apoptosis in human HL60 cells assessed as increase in cleaved caspase-8 level at 30 uM after 8 hrs by Western blot analysis; format: functional, cell-based
Method in brief: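 HL60 cells (1 × 10^6) pre-incubated 24 h, then exposed to 30 μM final for 8 h. Whole-cell lysates in extraction buffer, resolved on 15% SDS-PAGE, blotted to PVDF, probed overnight at 4 °C with anti-caspase-8 or anti-caspase-9 primary antibodies, β-actin as loading reference. Procaspase loss and cleaved caspase bands read.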

HL-60 [15] = assay: Induction of apoptosis in human HL60 cells assessed as necrotic cells at 30 uM after 24 hrs by AnnexinV/propidium iodide staining (Rvb =2.3%); format: functional
HL-60 [16] = assay: Induction of apoptosis in human HL60 cells assessed as necrotic cells at 30 uM after 48 hrs by AnnexinV/propidium iodide staining (Rvb =2.3%); format: functional
HL-60 [17] = assay: Induction of apoptosis in human HL60 cells assessed as late apoptotic cells at 30 uM after 24 hrs by AnnexinV/propidium iodide staining (Rvb =3.3%); format: functional
HL-60 [18] = assay: Induction of apoptosis in human HL60 cells assessed as late apoptotic cells at 30 uM after 48 hrs by AnnexinV/propidium iodide staining (Rvb =3.3%); format: functional
A549 [19] = assay: Induction of apoptosis in human A549 cells assessed as early apoptotic cells at 30 uM after 48 hrs by AnnexinV/propidium iodide staining (Rvb =4.3%); format: functional
HL-60 [20] = assay: Induction of apoptosis in human HL60 cells assessed as early apoptotic cells at 30 uM after 24 hrs by AnnexinV/propidium iodide staining (Rvb =7.6%)
HL-60 [21] = assay: Induction of apoptosis in human HL60 cells assessed as early apoptotic cells at 30 uM after 48 hrs by AnnexinV/propidium iodide staining (Rvb =7.6%)
HL-60 [22] = assay: Induction of mitochondrial signal transduction pathway-mediated apoptosis in human HL60 cells assessed as decrease in Bcl-2 level at 30 uM after 8 to 24 hrs by Western blot analysis; settings: TDE = time-dependent effect
A549 [23] = assay: Induction of mitochondrial signal transduction pathway-mediated apoptosis in human A549 cells assessed as increase in cleaved caspase-3 level at 30 uM after 24 to 48 hrs by Western blot analysis
A549 [24] = assay: Induction of mitochondrial signal transduction pathway-mediated apoptosis in human A549 cells assessed as increase in cleaved caspase-8 level at 30 uM after 24 to 48 hrs by Western blot analysis
A549 [25] = assay: Induction of mitochondrial signal transduction pathway-mediated apoptosis in human A549 cells assessed as increase in cleaved caspase-9 level at 30 uM after 24 to 48 hrs by Western blot analysis

Structure (SMILES): C=C(CC[C@@H](CO)[C@H]1[C@H](O)C[C@@]2(C)C3=CC[C@@H](C(=C)C)[C@](C)(CCCO)C3=CC[C@]12C)C(C)C [PORICOTRIOL A]
- IC50 (HL-60 [1]): 1.9 µM
- IC50 (PANC-1): 26.3 µM
- IC50 [2]: 5.5 µM
- Activity (HL-60 [3]): 35.4%
- Activity (HL-60 [4]): 62.3%
- Activity (HL-60 [5]): 28.9%
- Activity (HL-60 [6]): 58.6%
- Activity (HL-60 [7]): 10.9%
- Activity (A549 [8]): 7.5%
- Activity (A549 [9]): 7.8%
- Activity (A549 [10]): 3.6%
- Activity (A549 [11]): 73%
- IC50 (WI-38): 55.7 µM
- Activity (A549 [12]): Active
- Activity (HL-60 [13]): Active
- Activity (HL-60 [14]): Active
- Activity (HL-60 [15]): 3.2%
- Activity (HL-60 [16]): 2.5%
- Activity (HL-60 [17]): 14%
- Activity (HL-60 [18]): 30.4%
- Activity (A549 [19]): 24.1%
- Activity (HL-60 [20]): 48.1%
- Activity (HL-60 [21]): 52.5%
- Activity (HL-60 [22]): tde
- Activity (A549 [23]): inactive
- Activity (A549 [24]): inactive
- Activity (A549 [25]): inactive
